The results in this text go back to ChEMBL document CHEMBL4622869, “Discovery and structure-activity relationships study of positive allosteric modulators of the M3 muscarinic acetylcholine receptor” (Bioorg Med Chem, 2020).

Data set [1] deals with Muscarinic acetylcholine receptor M3 (Rattus norvegicus) (UniProt P08483). The data set is described as follows: Positive allosteric modulation of recombinant rat muscarinic acetylcholine receptor M3 expressed in CHOK1 cells assessed as increase in carbachol-induced intracellular calcium flux at 10 uM preincubated for 5 mins followed by carbachol addition by Fluo4-AM dye based FLIPR assay relative to carbachol. The note with it: CHO-K1. In kind it is functional, cell-based. Put shortly: (§1)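 CHO-K1 cells stably expressing human or rat M1–M5; M2 and M4 lines also co-express human Gα16. Cells loaded with 3.1 μM Fluo-4 AM in HBSS/20 mM HEPES pH 7.5/BSA/2.5 mM probenecid for ~2 h at room temperature. Test substance at 10 μM final, then carbachol (0.0024 nM–100 μM) ~5 min later; Ca2+ read by FLIPR Tetra. Fold shift = carbachol EC50 without / with test substance, from logistic fits.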

For another data set, the target named is T1, Thrombopoietin receptor (Homo sapiens, UniProt P40238).
T1 sequence (P40238 whole entry): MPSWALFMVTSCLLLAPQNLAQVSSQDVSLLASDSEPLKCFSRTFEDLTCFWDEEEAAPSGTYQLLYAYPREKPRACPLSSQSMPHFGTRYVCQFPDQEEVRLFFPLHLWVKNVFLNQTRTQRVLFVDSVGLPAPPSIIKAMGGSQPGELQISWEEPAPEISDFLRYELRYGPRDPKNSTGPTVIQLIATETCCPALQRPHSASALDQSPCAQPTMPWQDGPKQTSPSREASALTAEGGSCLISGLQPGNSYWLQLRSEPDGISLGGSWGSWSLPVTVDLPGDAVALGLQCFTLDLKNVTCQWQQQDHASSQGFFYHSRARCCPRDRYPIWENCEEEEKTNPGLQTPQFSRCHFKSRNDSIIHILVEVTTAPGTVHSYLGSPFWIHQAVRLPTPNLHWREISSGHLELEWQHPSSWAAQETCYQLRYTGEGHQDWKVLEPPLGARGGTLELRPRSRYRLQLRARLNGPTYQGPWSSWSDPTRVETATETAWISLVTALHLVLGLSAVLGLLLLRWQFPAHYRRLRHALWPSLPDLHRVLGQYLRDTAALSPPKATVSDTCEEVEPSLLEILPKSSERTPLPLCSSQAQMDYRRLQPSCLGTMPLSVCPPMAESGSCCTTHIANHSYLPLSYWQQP
Briefly: Agonist activity at recombinant human c-Mpl receptor transfected in BA/F3 cells assessed as increase in cell proliferation by cell counting analysis. The data set is classed as cell-based. The note with it: baf3. Put shortly: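 Ba/F3 cells stably transfected with human c-Mpl by electroporation with blasticidin selection. 1×10^4 cells/well in RPMI-1640 with 10% FBS, with test substance (100 nM to 10 μM final), overnight at 37°C in 5% CO2. Cell Counting Kit added for about 5 h, then A450 read. Scale: untreated wells 0%, reference c-Mpl agonist at 1 μM 100%. EC30 from logistic regression.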

Data set [2] in a line: Half life in Crl:CD(SD) rat at 0.3 mg/kg, iv measured up to 24 hrs by LC-MS/MS analysis. In kind it is ADME, organism-based. The note with it: in vivo. In outline:
(§2)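 Male Crl:CD(SD) rats, 8 weeks old, food deprived (n=4); iv 0.3 mg/kg or po 1 mg/kg in DMF/propylene glycol/water for injection (1/1/8) containing 1 M NaOH (2 equivalents). Plasma sampled to 24 h, assayed by validated LC-MS/MS. Parameters from each animal by noncompartmental analysis, reported as means.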

In data set [3] the target is T2, Muscarinic acetylcholine receptor M5 (Homo sapiens) (UniProt P08912).
T2 sequence (whole entry): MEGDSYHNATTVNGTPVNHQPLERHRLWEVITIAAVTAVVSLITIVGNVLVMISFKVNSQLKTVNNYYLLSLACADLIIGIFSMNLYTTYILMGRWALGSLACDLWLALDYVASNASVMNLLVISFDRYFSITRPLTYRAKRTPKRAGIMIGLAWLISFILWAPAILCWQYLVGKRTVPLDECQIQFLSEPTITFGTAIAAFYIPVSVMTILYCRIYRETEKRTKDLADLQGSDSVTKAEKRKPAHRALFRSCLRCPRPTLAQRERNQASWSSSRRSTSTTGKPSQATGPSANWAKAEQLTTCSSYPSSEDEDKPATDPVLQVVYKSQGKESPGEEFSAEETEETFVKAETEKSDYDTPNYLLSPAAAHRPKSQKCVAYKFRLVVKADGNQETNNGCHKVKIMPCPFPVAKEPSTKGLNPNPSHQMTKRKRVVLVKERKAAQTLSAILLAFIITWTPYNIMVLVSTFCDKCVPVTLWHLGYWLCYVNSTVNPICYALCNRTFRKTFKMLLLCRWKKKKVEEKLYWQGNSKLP
Briefly: Positive allosteric modulation of recombinant human muscarinic acetylcholine receptor M5 expressed in CHOK1 cells assessed as increase in carbachol-induced intracellular calcium flux at 10 uM preincubated for 5 mins followed by carbachol addition by Fluo4-AM dye based FLIPR assay relative to carbachol. To be noted: CHO-K1. The data set is classed as functional, cell-based. In outline:
as §1
Background: A change in cytosolic calcium serves as a functional read-out for many receptors and channels.

Data set [4] in a line: Volume of distribution at steady state in Crl:CD(SD) rat at 0.3 mg/kg, iv measured up to 24 hrs by LC-MS/MS analysis. In kind it is ADME, organism-based. To be noted: in vivo, read-out: Vdss. In outline: as §2
The target of data set [5] is T3, Muscarinic acetylcholine receptor M1 (Rattus norvegicus) (UniProt P08482).
T3 sequence (whole entry): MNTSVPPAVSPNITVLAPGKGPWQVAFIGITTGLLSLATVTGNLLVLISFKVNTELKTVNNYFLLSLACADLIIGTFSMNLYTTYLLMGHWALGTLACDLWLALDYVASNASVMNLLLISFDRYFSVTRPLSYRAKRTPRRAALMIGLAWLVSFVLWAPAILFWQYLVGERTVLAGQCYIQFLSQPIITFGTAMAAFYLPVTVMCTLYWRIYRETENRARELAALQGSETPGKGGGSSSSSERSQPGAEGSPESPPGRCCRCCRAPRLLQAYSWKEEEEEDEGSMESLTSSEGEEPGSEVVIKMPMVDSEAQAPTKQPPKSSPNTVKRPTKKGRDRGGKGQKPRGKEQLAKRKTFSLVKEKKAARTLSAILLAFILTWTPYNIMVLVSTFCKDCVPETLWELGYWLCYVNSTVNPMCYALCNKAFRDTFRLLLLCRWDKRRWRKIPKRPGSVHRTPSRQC
Briefly: Positive allosteric modulation of recombinant rat muscarinic acetylcholine receptor M1 expressed in CHOK1 cells assessed as increase in carbachol-induced intracellular calcium flux at 10 uM preincubated for 5 mins followed by carbachol addition by Fluo4-AM dye based FLIPR assay relative to carbachol. In kind it is functional, cell-based. To be noted: CHO-K1. In outline: as §1

Chain of Muscarinic acetylcholine receptor M3 (Rattus norvegicus) (P08483 whole entry, looked up): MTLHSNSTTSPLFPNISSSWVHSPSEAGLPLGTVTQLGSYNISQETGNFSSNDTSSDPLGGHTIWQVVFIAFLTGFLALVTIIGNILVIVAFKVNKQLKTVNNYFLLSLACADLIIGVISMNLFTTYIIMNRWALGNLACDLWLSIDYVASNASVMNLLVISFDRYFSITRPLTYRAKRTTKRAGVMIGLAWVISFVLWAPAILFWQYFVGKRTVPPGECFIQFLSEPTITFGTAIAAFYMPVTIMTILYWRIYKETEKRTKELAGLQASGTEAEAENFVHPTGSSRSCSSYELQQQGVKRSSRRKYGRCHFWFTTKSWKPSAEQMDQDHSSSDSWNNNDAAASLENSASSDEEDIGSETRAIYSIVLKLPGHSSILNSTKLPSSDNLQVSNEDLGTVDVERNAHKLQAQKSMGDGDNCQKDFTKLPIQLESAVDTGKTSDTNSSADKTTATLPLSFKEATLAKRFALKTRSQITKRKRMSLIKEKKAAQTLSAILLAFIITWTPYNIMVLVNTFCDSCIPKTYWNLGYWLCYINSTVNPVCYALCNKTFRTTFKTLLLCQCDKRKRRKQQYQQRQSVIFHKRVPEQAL

As usually defined, the EC30 is the concentration at which the effect reaches the 30% level. One may read the half-life as the time needed for the level to fall by half in the phase considered. A higher half-life goes with slow loss. As for `CC[C@@H]1CCCN1Cc1sc(NC(=O)c2cnc(N3CCC(C(=O)O)CC3)cn2)nc1-c1ccc(OC)c(C(F)(F)F)c1.Cl.Cl`, the fold change (FC) in data set [1] turned out to be 158; in data set [3], 94; in data set [5], 2.1. Besides, the EC30 on Thrombopoietin receptor was greater than 10 µM. In addition, the half-life in data set [2] is 2.43 h. Moreover, the Vd in data set [4] worked out at 1.59 L/kg.
